Assay results: ChEMBL document CHEMBL1158986, “New antimicrobial filicinic acid derivatives from Hypericum drummondii” (1991)
Converted amounts (≈) assume the structure as drawn.

Columns and labels:
Type in all cases: functional
Staphylococcus aureus = assay: Antimicrobial activity against Staphylococcus aureus after 24 hrs by twofold serial broth dilution technique
Procedure, shortened: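 S. aureus (ATCC 6538) cultured in eugon broth. Twofold serial broth dilution covering 0.20–100 μg/ml. Incubation at 37° for 24 h. MIC is the lowest concentration with no growth. Streptomycin sulfate served as standard control.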

[1] = test system: Mycolicibacterium smegmatis; assay: Antimicrobial activity against Mycobacterium smegmatis after 48 hrs by twofold serial broth dilution technique
Procedure, shortened: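 Mycobacterium smegmatis (ATCC 607) grown in eugon broth. Twofold serial broth dilution from 0.20 to 100 μg/ml, tubes kept at 37°, MIC read after 48 h as the lowest concentration preventing growth. Streptomycin sulfate included as standard control.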

Bacillus subtilis = assay: Antimicrobial activity against Bacillus subtilis after 24 hrs by twofold serial broth dilution technique
Procedure, shortened: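 B. subtilis (ATCC 6633) cultured in eugon broth. MIC by twofold serial broth dilution, compounds tested over 0.20–100 μg/ml. Tubes incubated at 30°, read after 24 h. MIC taken as the lowest concentration inhibiting growth. Streptomycin sulfate as standard control.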

| Compound | MIC (Staphylococcus aureus) [µg/mL] | MIC [1] [µg/mL] | MIC (Bacillus subtilis) [µg/mL] |
| --- | --- | --- | --- |
| CC(=O)C1=C(O)C(C)(CC=C(C)C)C(O)=C(Cc2c(O)c(C(C)=O)c(O)c3c2OC(C)(C)C=C3)C1=O (stereo not given) [ISODRUMMONDIN D] | 0.78 (≈ 1.57 µM) | 1.56 (≈ 3.14 µM) | 0.2 (≈ 0.403 µM) |
| CC(=O)C1=C(O)C(C)(CC=C(C)C)C(O)=C(Cc2c(O)c3c(c(C(C)=O)c2O)OC(C)(C)C=C3)C1=O (stereo not given) [DRUMMONDIN D] | 0.78 (≈ 1.57 µM) | 1.56 (≈ 3.14 µM) | 0.39 (≈ 0.785 µM) |
| CC(=O)C1=C(O)C(C)(CC=C(C)C)C(O)=C(Cc2c(O)c(CC=C(C)C)c(O)c(C(C)=O)c2O)C1=O (stereo not given) [DRUMMONDIN F] | 0.78 (≈ 1.56 µM) | 1.56 (≈ 3.13 µM) | 0.78 (≈ 1.56 µM) |

The next lines start with the values.

| MIC (Staphylococcus aureus) [µg/mL] | MIC [1] [µg/mL] | MIC (Bacillus subtilis) [µg/mL] | Compound |
| --- | --- | --- | --- |
| 12.5 (≈ 21.5 µM) | 1.56 (≈ 2.68 µM) | 0.78 (≈ 1.34 µM) | CN[C@@H]1[C@H](O[C@H]2[C@H](O[C@H]3[C@H](O)[C@@H](O)[C@H](N=C(N)N)[C@@H](O)[C@@H]3N=C(N)N)O[C@@H](C)[C@]2(O)C=O)O[C@@H](CO)[C@H](O)[C@H]1O [STREPTOMYCIN] |
| 0.39 (≈ 0.782 µM) | 3.12 (≈ 6.26 µM) | 0.2 (≈ 0.401 µM) | CC(=O)C1=C(O)C(C)(CC=C(C)C)C(O)=C(Cc2c(OCC=C(C)C)cc(O)c(C(C)=O)c2O)C1=O (stereo not given) [DRUMMONDIN E] |
